Source: article PMC3734847 (Integrative biology : quantitative biosciences from nano to …, 2012)
Where “and” joins values, the source holds several entries; their conditions need not be identical. Identical values can stand only once. Entries after “also recorded” stand apart in the source; their conditions may differ. Like-named read-outs stand apart in the source and are kept apart here.

Tests used:
Tu212 SCC cells = assay: Neutral Red dye cell viability; format: cell-based, human
In short: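 Tu212 cells grown in DMEM/F12 with 10% FBS, penicillin/streptomycin and 2 mM L-glutamine at 37°C, 5% CO2. Plated in 96 wells and left overnight to adhere. Test compound (0–20 μM) or 0.1% DMSO vehicle added in triplicate. Neutral Red (50 μg/mL in fresh medium) added for 30 min at 37°C, then two PBS washes. Dye eluted with 0.5 N HCl/35% ethanol and read at OD570. Blank subtracted and triplicates averaged.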

[1] = Aqueous solubility by laser nephelometry; format: physicochemical; conditions: phosphate buffered saline with 1% DMSO, pH 7.4
Tu212 SCC xenografts [2] = assay: EF31 i.p. therapy of Tu212 SCC xenografts in female athymic nude mice; format: in vivo
[3] = Pharmacokinetic study of EF31 i.p. in mice; format: in vivo, ND4 Swiss Webster mice; conditions: mouse; for AUC(0-inf) / Vd/F / half-life / Cmax / Tmax: male, ND4 Swiss Webster, plasma, ip; for Cmax / Tmax: mouse plasma; for Tmax: DMSO/0.5% CMC (10%/90%)
In short: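 Male ND4 Swiss Webster mice (25–30 g) got one i.p. dose of 12.5 or 25 mg/kg in 10% DMSO/0.5% CMC. One submandibular blood sample per mouse, under ketamine/xylazine, at 0.08, 0.25, 0.5, 1, 2, 3, 4 or 6 h (n=3/time point). Heparinized plasma stored at −80°C, deproteinated with acetonitrile and run on LC/MS/MS with internal standard.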

NF-κB signaling pathway = assay: Western blotting of xenograft tumor extracts for the NF-κB signaling pathway; format: in vivo, athymic nude mice; conditions: 6 weeks, Western blot
In short: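 Tu212 cells (2 × 10^6) implanted s.c. in female athymic nude mice. Mice (n=10/group) dosed i.p. once daily, 5 days/week, with test compound at 12.5 or 25 mg/kg, or with vehicle (0.5% CMC/10% DMSO in water). Tumors lysed in RIPA buffer with protease inhibitors for 30 min on ice, then cleared at 13,000 rpm for 15 min at 4°C. 100 μg protein run on 10% SDS-PAGE and transferred to PVDF.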

[4] = Serum chemistry profile and pathologic examination of normal organs; format: in vivo, mice; conditions: 12.5 and 25 mg/kg i.p.
Tu212 SCC xenografts [5] = assay: H & E staining and immunohistochemistry of xenograft tumor tissues; format: in vivo, athymic nude mice
[6] = 12.5 mg/kg, 12.5 mg/kg i.p. single dose
[7] = 25 mg/kg, 25 mg/kg i.p. single dose
[8] = 12.5 and 25 mg/kg i.p., dose-dependent

Compound: O=C1/C(=C/c2ccccc2F)CNC/C1=C\c1ccccc1F [EF24, reference compound]
- IC50 (Tu212 SCC cells; read-out: IC50, viable cells, Tu212 cells, Neutral Red Dye assay, 0–20 μM, triplicate, 48 hours (Fig. 1 legend; methods: 72 h)): 8 µM

Compound: O=C1C(=Cc2ccccn2)CNCC1=Cc1ccccn1 [EF31, 3,5-bis(2-pyridinylmethylidene)-4-piperidone]
- IC50 (Tu212 SCC cells; Homo sapiens, TU212, read-out: IC50, viable cells): 7 µM
- solubility at 90 min [1]: 13 µg/mL and 47 µM
- tumor size vs vehicle control (Tu212 SCC xenografts [2]; 12.5 mg/kg i.p. once/day 5 days/week, n = 10, p < 0.05–0.01): reduced tumor size significantly
- dose relative to maximally tolerated dose (MTD) (Tu212 SCC xenografts [2]; 25 mg/kg i.p.): may be above the maximally tolerated dose
- animals died, apparently due to treatment (Tu212 SCC xenografts [2]; 25 mg/kg i.p. group, n = 10): three
- tumor size / tumor growth vs vehicle control (Tu212 SCC xenografts [2]; 25 mg/kg i.p. once/day 5 days/week, n = 10, p < 0.05–0.01): inhibited tumor growth almost completely; also recorded: reduced tumor size significantly
- temporary reduction of body weight (Tu212 SCC xenografts [2]; 25 mg/kg i.p., on average, regained as treatment continued): ~ 10%
- suppression of tumor growth, dose dependence (Tu212 SCC xenografts [2]; 12.5 and 25 mg/kg i.p. daily 5 days a week for over one month): dose-dependent suppression of tumor growth
- AUC(0-inf) ([3]; 12.5 mg/kg): 3390 ng·h/mL
- Vd/F ([3]; 12.5 mg/kg): 11.5 L/kg
- half-life ([3]; 12.5 mg/kg): 2.2 h
- Cmax [3, 6]: 1070 ng/mL
- Tmax [3, 6]: 0.25 h
- AUC(0-inf) ([3]; 25 mg/kg): 7770 ng·h/mL
- Vd/F ([3]; 25 mg/kg): 11.1 L/kg
- half-life ([3]; 25 mg/kg): 2.4 h
- Cmax [3, 7]: 2130 ng/mL
- Tmax [3, 7]: 0.5 h
- estimated volumes of distribution ([3]; 12.5 and 25 mg/kg i.p.): ~ 11 L/kg
- level of phosphorylated IKKα in tumors vs control (NF-κB signaling pathway; 25 mg/kg i.p.): reduced
- level of total IKKα in tumors vs control (NF-κB signaling pathway; 25 mg/kg i.p.): increased in a dose-dependent manner
- level of IκBα phosphorylated at serine 32 and 36 in tumors (NF-κB signaling pathway; 12.5 and 25 mg/kg i.p.): increased
- level of phosphorylated IKKβ in tumors (NF-κB signaling pathway; 12.5 and 25 mg/kg i.p.): reduced
- level of phosphorylated NF-κB p65 at Ser276 in tumors (NF-κB signaling pathway; [8]): decreased
- level of total IKKβ in tumors (NF-κB signaling pathway; [8]): increased
- level of total IκBα in tumors (NF-κB signaling pathway; [8]): decreased
- level of total p65 in tumors (NF-κB signaling pathway; [8]): decreased
- pathologic examination (hematoxylin-eosin) of liver, kidneys, lungs and spleen ([4]; n = 5/group): normal
- serum chemistry profile ([4]; treated mice, normal values from the University of Minnesota): all within the normal values
- degree of IHC staining of phosphorylated IκBα in tumors (Tu212 SCC xenografts [5]; 0, 12.5 and 25 mg/kg i.p. daily 5 days a week for 5 weeks): stronger in tumors treated at 25 mg/kg than 12.5 mg/kg, which is stronger than that in the control
- H & E staining of tumor tissues (Tu212 SCC xenografts [5]; 25 mg/kg i.p. daily 5 days a week for 5 weeks): tumor cells are replaced with fibrous scar tissue
